The list is not random: actives were taken first. Their share in the collection is about 2.9%.
APOBEC3A inh: APOBEC3A ssDNA deaminase inhibitors, primary screen, selectivity assay for APOBEC3G inhibitor project, biochemical, FAM/TAMRA oligo cleavage fluorescence; DNA dC->dU-editing enzyme APOBEC-3A (Homo sapiens), P31941; recombinant A3A, FAM/TAMRA ssDNA deamination fluorescence; inhibition, % at 20 µM; hit rate 0.41% among 330,000;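 active = at least 40% inhibition at 20 µM here, with at most 30% in a related deaminase screen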;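 also: plate controls were A3A with DMSO for no effect and wells lacking A3A enzyme for full effect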
HCV core dimer: inhibitors of HCV core protein dimerization, primary screen, biochemical, TR-FRET, high-throughput; TR-FRET GST/Flag-core106 dimerization, 1536-well; hit rate 0.33% among 300,000; inhibition, % at 5 µM;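 active = inhibition above the mean of all tested compounds plus 3 SD, set per screening campaign, cut at about 45% in these data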
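Assay system – GST-tagged and Flag-tagged HCV core protein residues 1-106 · Quantity – core106 proteins, GST 13.5 nM and Flag 17 nM · Benchmarks – unlabelled core106 and no-GST-core106 wells · Read-out basis – percent inhibition of core106 dimerization signal · Detection – time-resolved FRET, ex 340 nm, em 617 and 671 nm · Schedule – 4 h at 22.5 °C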
A3G deaminase: APOBEC3G DNA deaminase inhibitors, primary screen, biochemical, fluorescence, single-stranded DNA substrate, uHTS | recombinant A3G, ssDNA deamination FAM/TAMRA fluorescence | inhibition, % at 20 µM | DNA dC->dU-editing enzyme APOBEC-3G (Homo sapiens), Q9HC16 | hit rate 0.28% among 330,000;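 active = inhibition of at least 40% at 20 µM, with no more than 30% in the related APOBEC3A deaminase screen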;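 also: plate controls were DMSO wells with A3G for no effect and wells lacking A3G enzyme for full effect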
Target sequence (Q9HC16 whole entry, looked up): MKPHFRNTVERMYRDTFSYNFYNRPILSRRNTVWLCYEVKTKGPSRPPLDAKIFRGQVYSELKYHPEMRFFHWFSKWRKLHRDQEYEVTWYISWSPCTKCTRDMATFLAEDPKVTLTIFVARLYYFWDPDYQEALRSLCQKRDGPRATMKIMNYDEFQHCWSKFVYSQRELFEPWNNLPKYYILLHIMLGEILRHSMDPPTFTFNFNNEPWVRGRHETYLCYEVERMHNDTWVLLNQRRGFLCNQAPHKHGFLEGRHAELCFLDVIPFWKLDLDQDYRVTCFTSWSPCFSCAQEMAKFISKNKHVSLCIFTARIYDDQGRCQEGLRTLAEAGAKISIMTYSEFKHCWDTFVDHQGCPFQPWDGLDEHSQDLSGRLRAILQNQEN
PRMT1 inh: PRMT1 methyltransferase inhibitors, primary screen, biochemical, fluorescence polarization; recombinant PRMT1, activity-based probe fluorescence polarization; inhibition, % at 2.79 µM; AID 652257, 2013; Protein arginine N-methyltransferase 1 (Homo sapiens), Q99873; hit rate 1.3% among 370,000;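 active = inhibition above about 21% made by adding two undisclosed values, limit read from the data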
ABHD5-PLIN5 inh: ABHD5-PLIN5 interaction inhibitors, primary screen, cell lysate, split luciferase complementation, luminescence. Perilipin-5 (Homo sapiens) + 1-acylglycerol-3-phosphate O-acyltransferase ABHD5 (Homo …. Split G. princeps luciferase complementation, 4 h. inhibition, % at 4 µM. hit rate 0.78% among 360,000;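 active = inhibition above the mean inhibition across every tested compound plus 3 SD, cut at about 22% in these data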;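 also: 0% = DMSO only wells and the 100% control is not disclosed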
NS3 helicase inh: inhibitors of HCV NS3 helicase, primary screen, biochemical, Cy5 molecular beacon fluorescence; hit rate 0.56% among 290,000; Hepatitis C virus NS3 helicase; NS3 helicase DNA unwinding; inhibition, % at 10.9 µM;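 active = inhibition above the mean of all tested compounds plus 3 SD, set per campaign, cut at about 35% in these data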;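 also: 0% = DMSO wells and 100% = thioflavine S control wells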
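test system = hepatitis C virus NS3 helicase domain fragment enzyme | reagent = annealed dual-labelled DNA beacon duplex, ATP-started | times = 1 h at 25 °C | detection = Cy5 fluorescence, 0 and 60 min reads | read-out basis = percent inhibition from t60/t0 fluorescence ratio | control set = DMSO and thioflavine S | replication = one well per compound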
PRMT1 inh conf: PRMT1 methyltransferase inhibitors, confirmation, biochemical, fluorescence polarization, triplicate. AID 687036, 2013. hit rate 42% among 3,300. inhibition, % at 2.79 µM. recombinant His-PRMT1, activity-based probe fluorescence polarization. shares compounds with PRMT1 inh;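 active = mean inhibition across replicates above the hit cutoff derived for the earlier primary screen, cut at about 22% in these data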
Starred values were filed as active, the others as inactive.

What do the screens show for `CCn1cc(C(=O)NCc2ccc(C)o2)c2cc(OC)c(OC)cc2c1=O`?
APOBEC3A inh: 1; HCV core dimer: -9; A3G deaminase: 1; PRMT1 inh: 13; ABHD5-PLIN5 inh: 7; NS3 helicase inh: 2

How did CCOc1ccc(C(C(=O)NC(C)(C)C)N(CCOC)C(=O)CCC(=O)Nc2ccccn2)cc1 (centres undefined) do in these assays?
APOBEC3A inh: 3; HCV core dimer: 7; A3G deaminase: -4; PRMT1 inh: 2; ABHD5-PLIN5 inh: 2; NS3 helicase inh: -5

Results for COc1ccc(C(=O)CC(=O)C(=O)Nc2cc(C)ccc2C)cc1 ?
APOBEC3A inh: -4; HCV core dimer: 13; A3G deaminase: -6; PRMT1 inh: -1; ABHD5-PLIN5 inh: 5; NS3 helicase inh: 30

How did C[C@H](NC(=O)C[C@@H]1C=C[C@@H](NC(=O)CN2CCOCC2)[C@@H](CO)O1)c1ccccc1 do in these assays?
PRMT1 inh: 6; ABHD5-PLIN5 inh: -3

Results for FC(F)(F)c1ccc(Cl)c(-n2c(-c3cc(-c4ccco4)[nH]n3)n[nH]c2=S)c1 ?
APOBEC3A inh: 3; HCV core dimer: 0; A3G deaminase: 7; PRMT1 inh: 25*; ABHD5-PLIN5 inh: -10; NS3 helicase inh: 28; PRMT1 inh conf: 28*

How did CCOC(=O)C1CCN(S(=O)(=O)CCNC(=O)c2ccc(F)cc2)CC1 do in these assays?
APOBEC3A inh: -5; HCV core dimer: 3; A3G deaminase: -13; PRMT1 inh: 7; ABHD5-PLIN5 inh: 0

How did COc1cc(N)c(Cl)cc1C(=O)OCC(=O)NCC1CCCCC1 do in these assays?
APOBEC3A inh: 1; A3G deaminase: 0; PRMT1 inh: 34*; ABHD5-PLIN5 inh: 3; PRMT1 inh conf: -8

What do the screens show for `Cn1c(=O)[nH]c(=O)c2c1nc(SCC(=O)O)n2CCc1ccccc1`?
APOBEC3A inh: -5; HCV core dimer: -2; A3G deaminase: -3; PRMT1 inh: 26*; ABHD5-PLIN5 inh: 0; NS3 helicase inh: -13; PRMT1 inh conf: 5

What do the screens show for `Oc1ccccc1OCc1nc2ccccc2s1`?
APOBEC3A inh: -2; HCV core dimer: -2; A3G deaminase: -10; PRMT1 inh: 28*; ABHD5-PLIN5 inh: -9; NS3 helicase inh: 3; PRMT1 inh conf: 10

Results for CCSc1nnc(NC(=O)CSc2sc3c(O)cc(=O)[nH]c3c2C#N)s1 ?
APOBEC3A inh: 68; HCV core dimer: 10; A3G deaminase: 55; PRMT1 inh: 27*; ABHD5-PLIN5 inh: 3; NS3 helicase inh: 18; PRMT1 inh conf: 10

What do the screens show for `Clc1ccc(OCc2nn3c(C4CCCCC4)nnc3s2)cc1`?
APOBEC3A inh: -2; HCV core dimer: 15; A3G deaminase: 30; PRMT1 inh: 27*; ABHD5-PLIN5 inh: -2; NS3 helicase inh: -4; PRMT1 inh conf: 1

Results for Cc1cc2c(c(=O)o1)C(c1cccs1)C(C#N)=C(N)O2 (centres undefined) ?
APOBEC3A inh: -1; HCV core dimer: -9; A3G deaminase: -7; PRMT1 inh: 0; ABHD5-PLIN5 inh: 5; NS3 helicase inh: 5

How did COCc1[nH]nc2c1C(c1ccc(C)cc1)N(Cc1ccccc1)C2=O (centres undefined) do in these assays?
PRMT1 inh: 0
